From ChEMBL document CHEMBL2331542, “Synthesis and in vitro antibacterial activity of quinolone/naphthyridone derivatives containing 3-alkoxyimino-4-(methyl)aminopiperidine scaffolds” (2013)

Key:
Assay type in all cases: functional
[1] = tested on: Klebsiella pneumoniae; assay: Antibacterial activity against extended-spectrum beta-lactamase-producing Klebsiella pneumoniae isolate 12-1
Outline: (§1)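 MIC determined in vitro by a standard technique and defined as the lowest compound concentration giving complete inhibition of bacterial growth. The Gram-positive and Gram-negative panels were tested alongside gemifloxacin, levofloxacin and ciprofloxacin reference drugs.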

[2] = tested on: Staphylococcus aureus; assay: Antibacterial activity against Staphylococcus aureus […]; outline: as §1
[3] = tested on: Escherichia coli; assay: Antibacterial activity against extended-spectrum beta-lactamase-producing Escherichia coli isolate 12-2; outline: as §1
[4] = tested on: Klebsiella pneumoniae; assay: Antibacterial activity against Klebsiella pneumoniae isolate 12-1; outline: as §1
[5] = tested on: Escherichia coli; assay: Antibacterial activity against Escherichia coli isolate 12-4; outline: as §1
[6] = tested on: Staphylococcus aureus; assay: Antibacterial activity against methicillin-resistant Staphylococcus aureus isolate 12-3
Outline: (§2)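 MIC determined in vitro by standard techniques, defined as the lowest compound concentration giving complete inhibition of bacterial growth. Gemifloxacin, levofloxacin and ciprofloxacin were tested alongside as reference drugs.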

[7] = tested on: Staphylococcus epidermidis; assay: Antibacterial activity against methicillin-sensitive Staphylococcus epidermidis isolate 12-2; outline: as §1
[8] = tested on: Escherichia coli; assay: Antibacterial activity against extended-spectrum beta-lactamase-producing Escherichia coli isolate 12-1; outline: as §1
[9] = tested on: Staphylococcus aureus; assay: Antibacterial activity against methicillin-resistant Staphylococcus aureus isolate 12-13; outline: as §2
[10] = tested on: Staphylococcus epidermidis; assay: Antibacterial activity against methicillin-sensitive Staphylococcus epidermidis isolate 12-1; outline: as §1
[11] = tested on: Staphylococcus aureus; assay: Antibacterial activity against methicillin-sensitive Staphylococcus aureus isolate 12-7; outline: as §1
[12] = tested on: Staphylococcus epidermidis; assay: Antibacterial activity against methicillin-resistant Staphylococcus epidermidis isolate 12-5; outline: as §2
[13] = tested on: Staphylococcus aureus; assay: Antibacterial activity against methicillin-resistant Staphylococcus aureus isolate 12-15; outline: as §2
[14] = tested on: Staphylococcus epidermidis; assay: Antibacterial activity against methicillin-sensitive Staphylococcus epidermidis isolate 12-3; outline: as §1
[15] = tested on: Escherichia coli; assay: Antibacterial activity against extended-spectrum beta-lactamase-producing Escherichia coli isolate 12-4; outline: as §1
[16] = tested on: Streptococcus pneumoniae; assay: Antibacterial activity against Streptococcus pneumoniae isolate 12-5; outline: as §1
[17] = tested on: Escherichia coli; assay: Antibacterial activity against Escherichia coli isolate 12-1; outline: as §1
[18] = tested on: Pseudomonas aeruginosa; assay: Antibacterial activity against Pseudomonas aeruginosa isolate 12-2; outline: as §1
[19] = tested on: Klebsiella pneumoniae; assay: Antibacterial activity against Klebsiella pneumoniae isolate 12-2; outline: as §1
[20] = tested on: Staphylococcus epidermidis; assay: Antibacterial activity against methicillin-resistant Staphylococcus epidermidis isolate 12-33; outline: as §2
[21] = tested on: Escherichia coli; assay: Antibacterial activity against Escherichia coli isolate 12-5; outline: as §1
[22] = tested on: Pseudomonas aeruginosa; assay: Antibacterial activity against Pseudomonas aeruginosa ATCC 27853; outline: as §1
[23] = tested on: Klebsiella pneumoniae; assay: Antibacterial activity against Klebsiella pneumoniae isolate 12-4; outline: as §1
[24] = tested on: Escherichia coli; assay: Antibacterial activity against Escherichia coli ATCC 25922; outline: as §1
[25] = tested on: Streptococcus pneumoniae; assay: Antibacterial activity against Streptococcus pneumoniae isolate 12-2; outline: as §1
[26] = tested on: Pseudomonas aeruginosa; assay: Antibacterial activity against Pseudomonas aeruginosa isolate 12-1; outline: as §1
[27] = tested on: Staphylococcus aureus; assay: Antibacterial activity against methicillin-sensitive Staphylococcus aureus isolate 12-10; outline: as §1
[28] = tested on: Staphylococcus epidermidis; assay: Antibacterial activity against methicillin-resistant Staphylococcus epidermidis isolate 12-35; outline: as §2
[29] = tested on: Staphylococcus aureus; assay: Antibacterial activity against methicillin-sensitive Staphylococcus aureus isolate 12-6; outline: as §1
[30] = tested on: Klebsiella pneumoniae; assay: Antibacterial activity against extended-spectrum beta-lactamase-producing Klebsiella pneumoniae isolate 12-2; outline: as §1
[31] = tested on: Klebsiella pneumoniae; assay: Antibacterial activity against extended-spectrum beta-lactamase-producing Klebsiella pneumoniae isolate 12-4; outline: as §1

Measured: MIC

CNC1CCN(c2ccc3c(=O)c(C(=O)O)cn(C4CC4)c3n2)C/C1=N\OC (stereo not drawn)
16 µg/mL: [7] | [26]
2 µg/mL: [4] | [12] | [19] | [23] | [27] | [28] | [29] | [31]
0.5 µg/mL: [2] | [24]
4 µg/mL: [6] | [9] | [11] | [13] | [16] | [20] | [25]
8 µg/mL: [10] | [14] | [18] | [22]
> 128 µg/mL: [5] | [8] | [21] | [30]
64 µg/mL: [15] | [17]
128 µg/mL: [1] | [3]

CCn1cc(C(=O)O)c(=O)c2cc(F)c(N3CCC(NC)/C(=N/OC)C3)c(F)c21 (stereo not drawn)
32 µg/mL: [30]
16 µg/mL: [1] | [7]
0.125 µg/mL: [2]
4 µg/mL: [4] | [19]
> 128 µg/mL: [3] | [5] | [8] | [21]
128 µg/mL: [15]
0.5 µg/mL: [10] | [12] | [14] | [24] | [27] | [28] | [29]
8 µg/mL: [17] | [18] | [20] | [22] | [26]
1 µg/mL: [6] | [9] | [11] | [13] | [16] | [23] | [25] | [31]

CCO/N=C1\CN(c2c(F)cc3c(=O)c(C(=O)O)cn(C4CC4)c3c2OC)CCC1NC (stereo not drawn)
8 µg/mL: [17]
1 µg/mL: [7] | [12] | [16] | [20] | [28]
0.125 µg/mL: [2] | [27]
> 128 µg/mL: [3] | [5] | [8] | [21] | [31]
4 µg/mL: [4] | [19]
32 µg/mL: [1] | [11] | [15] | [30]
2 µg/mL: [23]
0.25 µg/mL: [6] | [9] | [13] | [25] | [29]
0.5 µg/mL: [10] | [14]
16 µg/mL: [18] | [22] | [24] | [26]
